# T1: Serine hydrolase BPHL (Homo sapiens) (UniProt Q86WA6)
# T1 sequence (whole entry): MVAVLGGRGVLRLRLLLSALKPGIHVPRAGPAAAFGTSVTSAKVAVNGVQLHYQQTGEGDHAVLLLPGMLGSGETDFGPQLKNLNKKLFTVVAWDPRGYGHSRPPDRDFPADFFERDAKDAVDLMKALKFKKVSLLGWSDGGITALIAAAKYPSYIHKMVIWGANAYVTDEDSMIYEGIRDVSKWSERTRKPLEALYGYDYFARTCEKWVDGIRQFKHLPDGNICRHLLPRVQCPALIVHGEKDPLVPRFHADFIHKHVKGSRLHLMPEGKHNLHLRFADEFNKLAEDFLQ
# T2: Solute carrier family 15 member 1 (Homo sapiens, UniProt P46059)
# T2 sequence (P46059 whole entry): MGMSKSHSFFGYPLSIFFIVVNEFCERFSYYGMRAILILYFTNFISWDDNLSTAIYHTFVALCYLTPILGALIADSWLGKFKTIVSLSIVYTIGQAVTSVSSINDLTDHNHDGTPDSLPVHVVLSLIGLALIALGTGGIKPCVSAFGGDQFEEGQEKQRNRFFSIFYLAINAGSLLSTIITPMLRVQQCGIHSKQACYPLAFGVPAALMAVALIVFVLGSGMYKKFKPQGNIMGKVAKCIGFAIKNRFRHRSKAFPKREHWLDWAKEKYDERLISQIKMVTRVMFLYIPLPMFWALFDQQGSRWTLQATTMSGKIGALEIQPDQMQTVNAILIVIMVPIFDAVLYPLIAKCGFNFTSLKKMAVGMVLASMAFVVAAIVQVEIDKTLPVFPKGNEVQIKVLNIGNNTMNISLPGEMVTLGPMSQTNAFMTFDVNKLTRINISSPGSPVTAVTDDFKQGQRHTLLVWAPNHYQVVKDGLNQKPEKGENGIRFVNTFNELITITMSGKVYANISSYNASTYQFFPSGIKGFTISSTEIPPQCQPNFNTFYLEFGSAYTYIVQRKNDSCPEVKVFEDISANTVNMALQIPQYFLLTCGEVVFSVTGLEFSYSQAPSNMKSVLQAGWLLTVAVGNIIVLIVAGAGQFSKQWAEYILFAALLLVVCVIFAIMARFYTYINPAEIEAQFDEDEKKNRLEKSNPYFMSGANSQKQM
# Legend:
# [1] = Chemical stability in pH 6 buffer after 2 hrs; type: physicochemical; conditions: pH 6, 2 h
# In short: (§1)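 Hydrolysis at 37 °C in pH 6.0 uptake buffer (140 mM NaCl, 5.4 mM KCl, 1.8 mM CaCl2, 0.8 mM MgSO4, 5 mM glucose, 25 mM MES) or 10 mM phosphate pH 7.4. Compound added from 200 mM DMSO stock. […] Triplicate, mean ± SEM.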
# [2] = Chemical stability assessed as half life of hydrolysis in pH 7.4 buffer; type: physicochemical; conditions: for t1/2: buffer; in short: as §1
# [3] = system: HeLa; experiment: Stability in human HeLa cell homogenate assessed as half life of hydrolysis; type: ADME, cell-based
# In short: (§2)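 Homogenates from HeLa or Caco-2 cells: NaCl-washed, collected in 10 mM phosphate pH 7.4, sonicated on ice, spun 10,000 rpm 10 min at 4 °C; supernatant adjusted to 500 μg/mL protein. Compound added from 200 mM DMSO stock at 37 °C.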
# [4] = system: Caco-2; experiment: Stability in human Caco-2 cell homogenate assessed as half life of hydrolysis; type: ADME, Colon; in short: as §2
# [5] = target: T1, Serine hydrolase BPHL (Homo sapiens); experiment: Ratio of Kcat to Km of human recombinant VACVase assessed as hydrolysis
# In short: (§3)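 Recombinant human VACVase expressed in and purified from E. coli, stored at −80 °C, protein measured by Bio-Rad DC assay against BSA. Run in 50 mM HEPES pH 7.4 at 37 °C with 5 min buffer preincubation, enzyme added, then substrate to start. Michaelis-Menten fit; kcat = Vmax/[enzyme]0 using 28.83 kDa mass, active protein normalized to valacyclovir specific activity. Triplicate.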
# [6] = target: T2, Solute carrier family 15 member 1; experiment: Inhibition of human PEPT1-mediated [3H]Gly-Sar uptake in human HeLa cells; type: cell-based
# In short: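 HeLa cells grown 5 days, infected with hPEPT1 adenovirus 3 days before assay, washed in pH 6.0 MES uptake buffer. Incubated 30 min at 37 °C with 10 μM Gly-Sar (0.1 μM [3H]) plus test compound at 0.05–5 mM. Cells washed ice-cold, lysed in 0.1% SDS, scintillation counted. IC50 by nonlinear fit; n=4.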
# [7] = system: HeLa; experiment: Drug uptake in human HeLa cells expressing hPEPT1 after 60 mins; type: ADME, cell-based; conditions: 1 h
# In short: (§4)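 HeLa cells, with or without hPEPT1 adenovirus infection 3 days before assay, after 5 days' growth. Preincubated 15 min in pH 6.0 MES uptake buffer, then given 1 mM compound for 60 min at 37 °C. Cells washed in ice-cold DPBS, sonicated, TFA-precipitated (final 7%), supernatant read by HPLC and normalized to protein (nmol/mg). Donor solution stability by HPLC. Triplicate, mean ± SEM.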
# [8] = Stability in human HeLa cells expressing hPEPT1 after 60 mins; type: ADME, cell-based; conditions: read-out: Stability; in short: as §4
# [9] = system: HeLa; experiment: Drug uptake in human HeLa cells after 60 mins; type: ADME, cell-based; conditions: 1 h; in short: as §4
# [10] = Stability in human HeLa cells after 60 mins; type: ADME, cell-based; conditions: read-out: Stability; in short: as §4
# [11] = system: hPEPT1; experiment: Drug uptake in human HeLa cells expressing hPEPT1 after 60 mins relative ro control; type: ADME, cell-based; in short: as §4
# [12] = Stability in apical side in human Caco-2 cells at 120 mins by permeability study; type: ADME, cell-based; conditions: read-out: Stability
# [13] = Chemical stability in pH 7.4 buffer after 2 hrs; type: physicochemical; conditions: pH 7.4, 2 h; in short: as §1
# [14] = system: HeLa; experiment: Stability in human HeLa cell homogenate after 2 hrs; type: ADME, cell-based; in short: as §2
# [15] = system: Caco-2; experiment: Stability in human Caco-2 cell homogenate after 2 hrs; type: ADME, cell-based; conditions: caco-2, 2 h; in short: as §2
# [16] = substrate: CC(C)[C@H](N)C(=O)OCCOCn1cnc2c(=O)nc(N)[nH]c21; experiment: (§5) Activity of human recombinant VACVase assessed as hydrolysis; in short: as §3
# [17] = substrate: CC(C)[C@H](N)C(=O)OCc1cccc(NC(=N)N)c1; experiment: as §5; in short: as §3
# [18] = substrate: CC[C@H](C)[C@H](N)C(=O)OCc1cccc(NC(=N)N)c1; experiment: as §5; in short: as §3
# [19] = substrate: N=C(N)Nc1cccc(COC(=O)[C@@H](N)Cc2ccccc2)c1; experiment: as §5; in short: as §3
# [20] = substrate: CC(C)[C@H](N)C(=O)OCCOCn1cnc2c(=O)nc(N)[nH]c21; experiment: (§6) Activity of human recombinant VACVase assessed as hydrolysis measured per ug of protein; in short: as §3
# [21] = substrate: CC(C)[C@H](N)C(=O)OCc1cccc(NC(=N)N)c1; experiment: as §6; in short: as §3
# [22] = substrate: CC[C@H](C)[C@H](N)C(=O)OCc1cccc(NC(=N)N)c1; experiment: as §6; in short: as §3
# [23] = substrate: N=C(N)Nc1cccc(COC(=O)[C@@H](N)Cc2ccccc2)c1; experiment: as §6; in short: as §3
molecule,measurement,setting,value
CC(C)[C@H](N)C(=O)OCc1cccc(NC(=N)N)c1,Stability,[1],Stable
same,t1/2,[2],8.227 h
same,t1/2,[3],0.338 h
same,t1/2,[4],0.08 h
same,Ratio,[5],3370 mM⁻¹ s⁻¹
same,IC50,[6],650 µM
same,Drug uptake,[7],50.2 nmol/mg
same,remaining at 1 h,[8],96.9%
same,Drug uptake,[9],< 2 nmol/mg
same,remaining at 1 h,[10],98%
same,uptake ratio at 1 h,[11],> 25
same,remaining at 2 h,[12],86.5%
CC(C)[C@@H](N)C(=O)OCc1cccc(NC(=N)N)c1,remaining at 2 h,[12],98.8%
CC[C@H](C)[C@H](N)C(=O)OCc1cccc(N=C(N)N)c1,Stability,[1],Stable
same,t1/2,[2],11.75 h
same,t1/2,[3],2.287 h
same,t1/2,[4],0.993 h
same,IC50,[6],630 µM
same,Drug uptake,[7],27.7 nmol/mg
same,remaining at 1 h,[8],98.7%
same,Drug uptake,[9],< 2 nmol/mg
same,remaining at 1 h,[10],99%
same,uptake ratio at 1 h,[11],> 13
same,remaining at 2 h,[12],96.6%
N=C(N)Nc1cccc(CO)c1 [[3-(hydroxymethyl)phenyl]guanidine],Stability,[1],Stable
same,Stability,[13],Stable
same,Stability,[14],Stable
same,Stability,[15],Stable
same,IC50,[6],> 3000 µM
same,Drug uptake,[7],5.5 nmol/mg
same,Drug uptake,[9],3.8 nmol/mg
same,uptake ratio at 1 h,[11],1.4
CC(C)[C@H](N)C(=O)OCCOCn1cnc2c(=O)nc(N)[nH]c21,Ratio,[5],850 mM⁻¹ s⁻¹
CC[C@H](C)[C@H](N)C(=O)OCc1cccc(NC(=N)N)c1,Ratio,[5],1580 mM⁻¹ s⁻¹
NC(N)=Nc1cccc(COC(=O)[C@@H](N)Cc2ccccc2)c1,Stability,[1],Stable
same,t1/2,[2],4.363 h
same,t1/2,[3],< 0.083 h
same,t1/2,[4],< 0.017 h
same,IC50,[6],2330 µM
same,Drug uptake,[7],14.8 nmol/mg
same,remaining at 1 h,[8],83.8%
same,Drug uptake,[9],1.7 nmol/mg
same,remaining at 1 h,[10],87.2%
same,uptake ratio at 1 h,[11],8.8
same,remaining at 2 h,[12],3.9%
CC(C)[C@H](N)C(=O)OCCOCn1cnc2c(=O)[nH]c(N)nc21 [VALACYCLOVIR],Stability,[1],Stable
same,half-life,[2]; pH 7.4 buffer,8.23 h
same,t1/2,[3],2.37 h
same,t1/2,[4],0.522 h
same,IC50,[6],1420 µM
same,Drug uptake,[7],5.5 nmol/mg
same,remaining at 1 h,[8],96.8%
same,Drug uptake,[9],< 0.2 nmol/mg
same,remaining at 1 h,[10],99.2%
same,remaining at 2 h,[12],94.7%
N=C(N)Nc1cccc(COC(=O)[C@@H](N)Cc2ccccc2)c1,Ratio,[5],1660 mM⁻¹ s⁻¹
"Serine hydrolase BPHL (Homo sapiens), Q86WA6 (protein) MVAVLGGRGVLRLRLLLSALKPGIHVPRAGPAAAFGTSVTSAKVAVNGVQLHYQQTGEGDHAVLLLPGMLGSGETDFGPQLKNLNKKLFTVVAWDPRGYGHSRPPDRDFPADFFERDAKDAVDLMKALKFKKVSLLGWSDGGITALIAAAKYPSYIHKMVIWGANAYVTDEDSMIYEGIRDVSKWSERTRKPLEALYGYDYFARTCEKWVDGIRQFKHLPDGNICRHLLPRVQCPALIVHGEKDPLVPRFHADFIHKHVKGSRLHLMPEGKHNLHLRFADEFNKLAEDFLQ",Km,[16],68 µM
same,kcat,[16],58 s⁻¹
same,Km,[17],46 µM
same,kcat,[17],154 s⁻¹
same,Km,[18],9 µM
same,kcat,[18],14 s⁻¹
same,Km,[19],207 µM
same,kcat,[19],345 s⁻¹
same,Vmax,[20],120 nmol/min
same,Vmax,[21],321 nmol/min/µg
same,Vmax,[22],30 nmol/min/µg
same,Vmax,[23],718 nmol/min/µg
